Test system: MS2 coat protein
Test: apparent Kd, MS2 coat protein; higher = weaker binding; RNA-MaP array; FMN 200 µM where present
Summary of the method: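 On Illumina sequencing-chip clusters, designs were transcribed by stalled E. coli RNA polymerase and titrated with SNAP-549-labelled MS2 coat protein (0.7 or 1.5 nM, doubling to 3 µM), without and then with constant ligand, in 100 mM Tris-HCl pH 7.5, 80 mM KCl, 4 mM MgCl2, BSA, DTT, yeast tRNA and Tween-20. Apparent Kd is the median of filtered per-cluster curve fits to green signal normalised to red-channel RNA signal and control-cluster median Fmax.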

[1] = designed as: ON switch for flavin mononucleotide, no ligand
[2] = ligand present: flavin mononucleotide, designed as: ON switch for flavin mononucleotide
[3] = designed as: OFF switch for flavin mononucleotide, no ligand
[4] = ligand present: flavin mononucleotide, designed as: OFF switch for flavin mononucleotide

Row | Sequence | apparent Kd [1] | apparent Kd [2] | apparent Kd [3] | apparent Kd [4]
1 | GGAGCCGAUACUGAGGAUAUUCAUAUUAAAACAUGAGGAUCACCCAUGUAGGCCAGAAGGCCUUGGGAGAAGGCAGAUCGGCUCC | 417 nM | 26 nM | – | –
2 | CCCUCAAGCGAGGAUAUAAAUGCGCAUUCGCGGUUAGAAGGCGCUACAUGAGGAUCACCCAUGUAAUAAAAUGG | – | – | 68.2 nM | 86.4 nM
3 | GGAGACCUCACAGGAUAUGCUGGACUUUGUCCAGCAGAAGGGUGAAAACAUGAGGAUCACCCAUGUAUGGUCUCCAAAUUUAAU | 183 nM | 13.7 nM | – | –
4 | GGAUCCAACACAGGAUAUGCUGGACUUUGUCCAGCAGAAGGGUGAAGAACAUGAGGAUCACCCAUGUGGAUCCAUAUAUUUAAC | 240 nM | 16.8 nM | – | –
5 | GUGGUCAGACAUGAGGAUCACCCAUGUGGAAUAAAUAAGGAGAAGGAUAUUAAAUAUAGGAUAUAUAAGAAGGUCUGGUUGGUG | 86.8 nM | 95.8 nM | – | –
6 | AGCUAGUACCGAGGAUAUACAUACAUGAGGAUCACCCAUGUAUACAUGAAUAAAUGAGACUACAUGUAGAAGGCGGUACUAGCA | 71.1 nM | 20 nM | – | –
7 | GGAUCUGCAGGAUAUAUAAAAUGGCGUGAUGGAUUGUCUGUACAUGAGGAUCACCCAUGUAGAAGGGCGUUCCA | – | – | 29.1 nM | 58.3 nM
8 | GGAUAGGACAGAGGAUAUACGUGCUAGAGAUACUAGCAAAAUUUCCUCACAUGAGGAUCACCCAUGUAGAAGGCUCUCCUAUCG | – | – | 8.7 nM | 31.5 nM
9 | GGAAUCUGUGUCACUCCAUUGACAUGAGGAUCACCCAUGUCGCAGGAUAUCAGGCGCGGAGCGACUGAGAAGGGCGACUCGCGG | – | – | 86.4 nM | 50.5 nM
10 | GCCUCAUAGUAGAAGGGACUUAGACAGUUAAGCAUCUUGUACAAUUAACAUGAGGAUCACCCAUGUCAGGAUAUACUAAGAGGC | – | – | 8.02 nM | 9.49 nM
11 | CCUCUACAUGAGGAUCACCCAUGUGAGGAUAUCAAAGCCAGAGCGGCGCUCUGGCCCAUGAGAAGGUGCAUGGA | – | – | 25.9 nM | 133 nM
12 | AAAAUCUAUUGAGGAUAUUCAUACACUACAUACGAAGAAGGCAAACAAUCAUGAGGACAUGAGGAUCACCCAUGUUGUGACCAU | 24 nM | 15.5 nM | – | –
13 | CAGCCCUGAGGAUAUCCCUACUUGUACAUGAGGAUCACCCAUGUUCUCCUCUGGGCUUCGGGAGAAGGCAGGUCUC | – | – | 14.6 nM | 16.8 nM
14 | GGUUGGCGAGGAUAUACAUGAGGAUCACCCAUGUGGUCCUGUGGCUGAUCUUGCCUUUGUAGAAGGCGCGAAUC | – | – | 25.4 nM | 103 nM
15 | GGCUGGUAGCUAGGAUAUGGGCGGUCACAUGAGGAUCACCCAUGUCAACAUCAAAACCAGAUUAACCAGAAGGAGCUGCGGGUU | 36 nM | 37.8 nM | – | –
16 | CAGUACUGAGGAUAUACAUGAGGAUCACCCAUGUGUUCCAGCUAGGAAACUAGCAAAGGUAGAAGGCAGUACUG | – | – | 23.8 nM | 521 nM
17 | UGUGUUAUCGGAGGAUAUCGAUAUCAAACAUGAGGAUCACCCAUGUUGAGGAUCACCCAUGUCCACGAGAAGGCCGGCGUAGUG | 18.1 nM | 18.3 nM | – | –
18 | AAAAUCUAUAGAGGAUAUCCAUACGCUGCAUACGGAGAAGGCUAACAAUCAUGAGGACAUGAGGAUCACCCAUGUUGUGACCAU | 17.6 nM | 9.82 nM | – | –
19 | GUUGCACAAGUUAACAUGAGGAUCACCCAUGUCAAAAGACAUGAGGAUAUGGAUGUGAAGAUAAUCCAGAAGGCAUAAUGCUAA | 596 nM | 129 nM | – | –
20 | AUUAUGUUAGGAUAUGCUUAUGGUGGAUAGUCCAAUAUGGUGCAGAAGGGACAUGAGGAUCACCCAUGUACUGA | – | – | 83.2 nM | 90.3 nM
21 | AGUGUCAUCGAGAAGGCCUUAGGAACAUGAGGAUCACCCAUGUAACAUGGGAGGAUAUCGAUGAUACAGCUACGUUUCGUAGCA | 6.51 nM | 4.85 nM | – | –
22 | CUCGAGUGAGGAUAUAUACUUCCAUCAUUUGAGAGAGAAGUAUAGAAGGCACAUGAGGAUCACCCAUGUAUAAA | – | – | 47.5 nM | 69.7 nM
23 | AUGUUGAGCAGUGUAUUAAGAUCACAUGAGGAUCACCCAUGUAGAAGGCACGAGCUGAUCGCUCGUGAGGAUAUGCAUCACUGC | – | – | 7.12 nM | 29.2 nM
24 | UUUAUGUCAGGAUAUGAUUAGAUCUACUUCGGUAGAUCUAAUCAGAAGGGACAUGAGGAUCACCCAUGUAGUUU | – | – | 111 nM | 226 nM
25 | AUUAUGACCGAGUUAUAGUUCCAAACAUGAGGAUCACCCAUGUAGGAUAUCAGCACGAUAAGUGCUGAGAAGGACAUCUCGGUC | – | – | 14.9 nM | 16.1 nM
26 | UUGUUGUAUGUAGGAUAUGCAUAUUGUUAUUAUGCAGAAGGACAUGAGGAUCACCCAUGUAUAUUAUUAUUAUAUGUUAUAUAU | – | – | 23.5 nM | 27.8 nM
27 | CGCUACUACCAGAAGGACAUGAGGAUCACCCAUGUAGGAUAUGGGUUACAAGUUCCUGUGUAAAGAAACUACGCUACGUAUGCG | 715 nM | 31.7 nM | – | –
28 | UCAUCAGCGGGCGGGUCGGUUGGACAUGAGGAUCACCCAUGUAGAAGGACCGGUGGACUCCGGCGGUAGGAUAUACAUUUGGUG | – | – | 16.1 nM | 26.3 nM

Row | Sequence | apparent Kd [1] | apparent Kd [2] | apparent Kd [3] | apparent Kd [4]
29 | GCUCAGUAAGGAUAUUAAUGGCACUGUUAUUCAGCGCCAGCUGAGAAGGUACAUGAGGAUCACCCAUGUGGUGA | – | – | 228 nM | 135 nM
30 | GGAGGACGAAACAUGAGGAUCACCCAUGUGUUAUAAUUAAUAUAGGAUAUGUUUAUACUUUUUGGGCAGAAGGAUGAUAAUGCU | 21.9 nM | 16.9 nM | – | –
31 | UCCAGACAUGAGGAUCACCCAUGUGAGGAUAUGAUGCGAUCGUCGAAAGACGAUAGCAUCAGAAGGCACGUAUG | – | – | 33.7 nM | 48.3 nM
32 | AUACAUGAGGAUCACCCAUGUUACUGGGUCUAUAUAGAACGUAGAAGGAUGAUAUUAUAAAUAUCAUAGGAUAUACUAUUUUGU | – | – | 29.9 nM | 35.3 nM
33 | UCACAGGUUUAAGGCGUUCCCAGACAUGAGGAUCACCCAUGUAGAAGGACCGUAAGAAAUUUUCGGUAGGAUAUACAUUCAGGG | – | – | 28 nM | 31.9 nM
34 | GAGCGAAAGCUCAAUGUCGAUAGCAGAAGGACAUGUAAUCAUGAAAUAACAUGAGGAUCACCCAUGUAGGAUAUGCUAUCGACU | – | – | 309 nM | 88.8 nM
35 | AAGAAGUCAGGAUAUCCUGCUCGUCACUUGCGUGAUGAGUAGGAGAAGGGACAUGAGGAUCACCCAUGUAAAGC | – | – | 46.4 nM | 43.1 nM
36 | GGAAAGAAAAGCGAGGAUAUGCUAGGUAAUACAUGAGGAUCACCCAUGUUUUUUUUUAACAAAUUGCAGAAGGCGCAAGAAAGAAA | 24.5 nM | 17.4 nM | – | –
37 | AGUCCAGAAGGAUAUACAUAGGUGAAAAAAAAAAAAAAACUACAUGAGGAUCACCCAUGUAGAAGGUCUGGACA | – | – | 93.5 nM | 46 nM
38 | CCUCGACAUGAGGAUCACCCAUGUCAGGAUAUUGUGUUUUGGGUUUUUUACCUUUAGGCAAGAAGGGAUGUGUG | – | – | 16.4 nM | 24.1 nM
39 | GCCAUCGCAUGAGGAUAUGCUCCCGUUUCGGGAGCAGAAGGCAUGUCAUAAGACAUGAGGAUCACCCAUGUAGUUAAGAUGGCA | 723 nM | 32.5 nM | – | –
40 | AGACGGAUCCGCGGUCGAUGCUAACUAGAAGGGCAGGUCACAUGAGGAUCACCCAUGUAGUAUAUGUAGGAUAUAGGAAGCGUG | 95.2 nM | 20.9 nM | – | –
41 | CGAUAGUGUAGUUAUCCGUAGCGAACAUGAGGAUCACCCAUGUAGGAUAUGUUACUAAACUAGUAACAGAAGGGCAUGAGUCUU | – | – | 28.6 nM | 75.6 nM
42 | CUUUUGUGAGGAUAUUAGUAGUAAAUGAAUAAAAUUACUACUGAGAAGGCACAUGAGGAUCACCCAUGUUCCUC | – | – | 44.1 nM | 493 nM
43 | UUUUUCUGUGUGAGGAUAUACUUUGUUUGGUCGUUGUAGAAGGCACAUGAGGAUCACCCAUGUAGUUUGUUGUG | – | – | 23.9 nM | 33.1 nM
44 | CGAUGAGUAGGAUAUGCGUCGGAUGCAUCUGCAUGUCACUUACAUGAGGAUCACCCAUGUAGAAGGGCUCGUUC | – | – | 19 nM | 26 nM
45 | AUGUGGUGCGUAGGAUAUCAUUAAAGAAAACCCUGAGAAGGACGUGAGGACAUGAGGAUCACCCAUGUGGAUCACCCAUGUCAA | – | – | 316 nM | 278 nM
46 | GGCGCAGCGGAGAAGGACGUGGCUCGCCACCACGUAGGAUAUCCCUGUGUACCGAAUUGUUACAUGAGGAUCACCCAUGUGGAC | 6.16 nM | 6.28 nM | – | –
47 | GUAGCAUACCGAGGAUAUUCAGGGAAUAAAUAAACAUGAGGAUCACCCAUGUGGCGAAAGCCUAGGGAGAAGGCGGAAUGCUAC | 83.6 nM | 21.5 nM | – | –
48 | CAGUUCUGAGGAUAUCCAUCCUCCUACAUGAGGAUCACCCAUGUUUCCCUCUGGGUUUUCGGAGAAGGCAGUUAUU | – | – | 321 nM | 556 nM
49 | AAGGUCAAGAUAGGAUAUGUUUCAUGAUAGAUAACAGAAGGAUCUAGAACAUGAGGAUCACCCAUGUGGCACAUAGAGUGGUGA | 429 nM | 441 nM | – | –
50 | GGUGGACAUGAGGAUCACCCAUGUGAGGAUAUCGGCUGGUACGUGUUGGCUGGCAUCUCGAGAAGGCACAUAGG | – | – | 166 nM | 49.3 nM
51 | CAUCCACAUGAGGAUCACCCAUGUCAGGAUAUCUAUCAUAGCAUCGAAAGAUGCGGGUAGAGAAGGGACAAACC | – | – | 12.9 nM | 20.2 nM
52 | UAUUGAUAAUAUUUUAACAUGAGGAUCACCCAUGUCGCUAGACAGGAUAUAUUUUAUUUGUUUAAGUAGAAGGGUCGCAGAUUU | 150 nM | 130 nM | – | –
53 | AAGAAAGAAACAUAGGAUAUCAAGGAUAUAACAUGAGGAUCACCCAUGUAAAUACGAAAGUAUAAUGAGAAGGAUGGAUGAUCUAC | 238 nM | 437 nM | – | –
54 | GCUGCAUAUGAGAAGGCGAUCAUGAAACAUGAUCGAGGAUAUCAUGUAAACAUGAGGAUCACCCAUGUAUGGGUAUUAAGCAGC | 282 nM | 50.5 nM | – | –
55 | AAAUAGACAGGAUAUGCAUGAAAAUUAAAAAAAAAAAAAAAACAUGAGGAUCACCCAUGUAGAAGGGUCAAAAA | – | – | 107 nM | 99.5 nM
